ChEMBL document CHEMBL5325455, “Daphnanes diterpenes from the latex of Hura crepitans L. and their PKCζ-dependent anti-proliferative activity on colorectal cancer cells” (Bioorg Med Chem, 2023)
Active and inactive are the calls of the source. No cut-off for these calls is given here.

Columns and labels:
[1] = tested on: Caco-2; assay: Cytostatic activity against human Caco-2 cells assessed as inhibition of cell growth at 1 ug/ml preincubated for 30 mins with CRT0066854 hydrochloride followed by compound addition and measured after 48 hrs by MTS assay; assay type: functional, cell-based; settings: dose 1.0 µg/ml
Procedure, shortened: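 Caco-2 cells were pretreated for 30 min with CRT0066854 hydrochloride (2.5 µM; 0.625 and 1.25 µM also tested), then given compound at 1 µg/mL for 48 h. MTS absorbance was read at 490 nm relative to DMSO controls; n=3, t-test.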

[2] = tested on: Colorectal epithelial cell; assay: Cytostatic activity against human Colorectal epithelial cells isolated from left colon of patient with sigmoido-vaginal fistula for diverticulitis cultured as organoids at 1 ug/ml incubated for 48 hrs by CellTiter-Glo luminescence assay; assay type: functional, cell-based; settings: dose 1.0 µg/ml
Procedure, shortened: (§1)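 Primary colonic epithelial cells (3 control and 2 CRC patients) were expanded as organoids or spheroids in Matrigel with EGF/noggin/Wnt3a/R-spondin medium. Single cells were seeded at 2500/well and allowed 48 h to form colonoids, then exposed for 48 h at 0.01, 0.1 or 1 µg/mL, with 5FdU at 1 µg/mL as positive control. Viability was read by CellTiter-Glo luminescence versus DMSO or medium control.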

[3] = tested on: Colorectal epithelial cell; assay: Cytostatic activity against human Colorectal epithelial cells isolated from left colon of patient with recurrent diverticulitis cultured as organoids at 1 ug/ml incubated for 48 hrs by CellTiter-Glo luminescence assay; assay type: functional, cell-based; settings: dose 1.0 µg/ml; procedure, shortened: as §1
[4] = tested on: Caco-2; assay: Effect on beta-catenin protein expression in human Caco-2 cells at 1 ug/ml incubated for 48 hrs by Western blot analysis; assay type: functional, cell-based; settings: dose 1.0 µg/ml
Procedure, shortened: (§2)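 Caco-2 cells (0.25 × 10^6/well) were treated at 1 µg/mL for 48 h and lysed in pH 7.4 Tris/NaCl/Triton/EDTA buffer with protease and phosphatase inhibitors. 30 µg protein was run per lane on 4–15% gels and blotted for pSer9-GSK3β, total GSK3β, pSer473-Akt, total Akt and β-catenin, with actin as loading control. Detection was by ECL; n=2, t-test versus DMSO.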

[5] = biological target: RAC-alpha serine/threonine-protein kinase (Homo sapiens) (UniProt P31749); assay: Inhibition of AKT in human Caco-2 cells assessed as reduction in phosphorylation at serine 473 residue at 1 ug/ml incubated for 48 hrs by Western blot analysis; assay type: cell-based; settings: dose 1.0 µg/ml; procedure, shortened: as §2
Sequence of RAC-alpha serine/threonine-protein kinase (Homo sapiens) (P31749 whole entry): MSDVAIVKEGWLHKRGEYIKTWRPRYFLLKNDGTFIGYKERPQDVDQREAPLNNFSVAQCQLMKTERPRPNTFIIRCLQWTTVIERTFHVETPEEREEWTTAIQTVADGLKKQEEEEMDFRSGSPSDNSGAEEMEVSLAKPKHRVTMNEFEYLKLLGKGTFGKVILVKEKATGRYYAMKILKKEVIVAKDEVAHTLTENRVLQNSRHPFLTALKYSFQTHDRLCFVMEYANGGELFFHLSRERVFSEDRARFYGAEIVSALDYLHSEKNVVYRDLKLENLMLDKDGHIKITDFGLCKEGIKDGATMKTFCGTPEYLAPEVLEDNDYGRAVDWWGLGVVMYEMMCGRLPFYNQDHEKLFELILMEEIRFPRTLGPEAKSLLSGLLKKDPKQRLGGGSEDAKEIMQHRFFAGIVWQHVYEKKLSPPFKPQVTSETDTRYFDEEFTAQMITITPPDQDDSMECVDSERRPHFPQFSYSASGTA

[6] = Cytostatic activity against human Colorectal epithelial cells isolated from patient with well-differentiated colonic adenocarcinoma and undergone nine courses of chemotherapy cultured as organoids assessed as inhibition of cell growth at 0.1 ug/ml incubated for 48 hrs by CellTiter-Glo luminescence assay relative to control; assay type: functional; procedure, shortened: as §1
[7] = tested on: Caco-2; assay: Induction of morphological changes in human Caco-2 cells assessed as densification of cytoskeleton at 1 ug/ml incubated for 48 hrs by Hoechst 3342 and phalloidin staining based confocal microscopic analysis; assay type: functional, cell-based; settings: dose 1.0 µg/ml
Procedure, shortened: (§3)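 Caco-2 cells (40 000/well) were exposed for 48 h, then fixed in 3.7% PFA and permeabilised with Triton X100/BSA. Actin was stained with phalloidin and nuclei with Hoechst 3342, and cells were viewed by confocal microscopy.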

[8] = tested on: Caco-2; assay: Induction of morphological changes in human Caco-2 cells at 1 ug/ml preincubated for 30 mins with CRT0066854 hydrochloride followed by compound addition and measured after 48 hrs by Hoechst 3342 and phalloidin staining based confocal microscopic analysis; assay type: functional, cell-based; settings: dose 1.0 µg/ml
Procedure, shortened: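 CRT0066854 hydrochloride (2.5 µM) was added to Caco-2 cells 30 min before compound at 1 µg/mL. After 48 h, nuclei and actin cytoskeleton were labelled and confocal views taken with a 20X objective; duplicates from one experiment.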

[9] = tested on: Caco-2; assay: Induction of morphological changes in human Caco-2 cells assessed as reorganization of epithelial tissue architecture at 1 ug/ml incubated for 48 hrs by Hoechst 3342 and phalloidin staining based confocal microscopic analysis; assay type: functional, cell-based; settings: dose 1.0 µg/ml; procedure, shortened: as §3
[10] = tested on: Colorectal epithelial cell; assay: Cytostatic activity against human Colorectal epithelial cells isolated from patient with fistulized sigmoiditis cultured as organoids at 1 ug/ml incubated for 48 hrs by CellTiter-Glo luminescence assay; assay type: functional, cell-based; settings: dose 1.0 µg/ml; procedure, shortened: as §1
[11] = biological target: Glycogen synthase kinase-3 beta (Homo sapiens) (UniProt P49841); assay: Inhibition of GSK3beta in human Caco-2 cells assessed as increase in phosphorylation at serine 9 residue at 1 ug/ml preincubated for 30 mins with CRT0066854 hydrochloride followed by compound addition and measured after 48 hrs by Western blot analysis; assay type: cell-based; settings: dose 1.0 µg/ml
Sequence of Glycogen synthase kinase-3 beta (Homo sapiens) (P49841 whole entry, looked up): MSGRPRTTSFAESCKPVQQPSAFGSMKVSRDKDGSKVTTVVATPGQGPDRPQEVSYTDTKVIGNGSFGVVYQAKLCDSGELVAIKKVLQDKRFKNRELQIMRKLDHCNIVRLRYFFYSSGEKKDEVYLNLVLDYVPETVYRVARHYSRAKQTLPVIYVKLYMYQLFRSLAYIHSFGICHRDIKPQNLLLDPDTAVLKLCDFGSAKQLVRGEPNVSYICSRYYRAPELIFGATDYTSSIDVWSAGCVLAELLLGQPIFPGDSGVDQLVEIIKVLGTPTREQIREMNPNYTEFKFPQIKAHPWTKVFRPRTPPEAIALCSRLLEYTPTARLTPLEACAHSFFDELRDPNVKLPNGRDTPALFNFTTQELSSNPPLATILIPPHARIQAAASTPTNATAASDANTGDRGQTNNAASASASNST
Procedure, shortened: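 Caco-2 cells were pretreated with 2.5 µM CRT0066854 hydrochloride for 30 min, then treated at 1 µg/mL for 48 h. Lysates (30 µg protein) were immunoblotted for pSer9-GSK3β and total GSK3β, with actin loading control and ECL detection; n=2.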

[12] = tested on: Caco-2; assay: Upregulation of AKT protein expression in human Caco-2 cells at 1 ug/ml incubated for 48 hrs by Western blot analysis; assay type: functional, cell-based; settings: dose 1.0 µg/ml; procedure, shortened: as §2
[13] = tested on: Caco-2; assay: Induction of apoptosis in human Caco-2 cells assessed as increase in active caspase 3 level; assay type: functional, cell-based
[14] = tested on: Colorectal epithelial cell; assay: Cytostatic activity against human Colorectal epithelial cells isolated from patient with well-differentiated colonic adenocarcinoma and undergone nine courses of chemotherapy cultured as organoids at 1 ug/ml incubated for 48 hrs by CellTiter-Glo luminescence assay; assay type: functional, cell-based; settings: dose 1.0 µg/ml; procedure, shortened: as §1
[15] = tested on: Caco-2; assay: Induction of morphological changes in human Caco-2 cells assessed as cellular aggregates formation at 0.125 ug/ml incubated for 48 hrs by Hoechst 3342 and phalloidin staining based confocal microscopic analysis; assay type: functional, cell-based; settings: dose 0.125 µg/ml; procedure, shortened: as §3
[16] = biological target: Glycogen synthase kinase-3 beta (Homo sapiens) (UniProt P49841); assay: Inhibition of GSK3beta in human Caco-2 cells assessed as increase in phosphorylation at serine 9 residue at 1 ug/ml incubated for 48 hrs by Western blot analysis; assay type: cell-based; settings: dose 1.0 µg/ml; procedure, shortened: as §2
[17] = tested on: Caco-2; assay: Cytostatic activity against human Caco-2 cells assessed as inhibition of cell growth at 1 ug/ml preincubated for 15 mins with PKCalpha inhibitor, Go6976 followed by compound addition and measured after 48 hrs by MTS assay; assay type: functional, cell-based; settings: dose 1.0 µg/ml
Procedure, shortened: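 Caco-2 cells (40 000/well) were pretreated with 0.2 µM Gö6976 for 15 min, then given compound at 1 µg/mL for 48 h. MTS absorbance was read at 490 nm and activity calculated relative to DMSO controls; triplicates, 1–3 independent experiments, two-way ANOVA.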

[18] = tested on: Colorectal epithelial cell; assay: Cytostatic activity against human Colorectal epithelial cells isolated from patient with well-differentiated colonic adenocarcinoma cultured as organoids at 1 ug/ml incubated for 48 hrs by CellTiter-Glo luminescence assay; assay type: functional, cell-based; settings: dose 1.0 µg/ml; procedure, shortened: as §1
[19] = Cytostatic activity against human Colorectal epithelial cells isolated from patient with well-differentiated colonic adenocarcinoma cultured as organoids assessed as inhibition of cell growth at 0.1 ug/ml incubated for 48 hrs by CellTiter-Glo luminescence assay relative to control; assay type: functional; procedure, shortened: as §1
[20] = tested on: Caco-2; assay: Induction of morphological changes in human Caco-2 cells assessed as cellular aggregation at 1 ug/ml preincubated for 15 mins with PKCalpha inhibitor, Go6976 followed by compound addition and measured after 48 hrs by immunostaining based confocal microscopic analysis; assay type: functional, cell-based; settings: dose 1.0 µg/ml
Procedure, shortened: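 Caco-2 cells were given 0.2 µM Gö6976 for 15 min before compound at 1 µg/mL for 48 h. PKCα was immunostained, nuclei and cytoskeleton were labelled, and cells were imaged by confocal microscopy (20X objective) in duplicate from one experiment.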

[21] = Cytotoxicity against HIEC-6 cells assessed as inhibition of cell growth at 1 ug/ml incubated for 48 hrs by MTS assay; assay type: toxicity, cell-based; settings: human, hiec-6, 48 h, dose 1 µg/ml
Procedure, shortened: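 HIEC6 cells were grown in OPTIMEM with GlutaMAX, Hepes and 10 ng/mL EGF and seeded at 60 000/well 48 h before dosing. Cells were exposed to 1 µg/mL for 48 h, and viability was read by MTS absorbance at 490 nm versus DMSO; 3 independent experiments, t-test.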

| SMILES | Activity [1] | Activity [2] | Activity [3] | Activity [4] | inhibition [5] | inhibition at 0.1 µg/mL [6] | Activity [7] | Activity [8] | Activity [9] | Activity [10] | inhibition [11] | Activity [12] | Activity [13] | Activity [14] | Activity [15] | inhibition [16] | Activity [17] | Activity [18] | inhibition at 0.1 µg/mL [19] | Activity [20] | also measured |
| --- | --- | --- | --- | --- | --- | --- | --- | --- | --- | --- | --- | --- | --- | --- | --- | --- | --- | --- | --- | --- | --- |
| C=C(C)[C@]12C[C@@H](C)[C@@]34O[C@](/C=C/[C@@H]5O[C@H]5CCCCCCCCC)(O[C@@H]1[C@@H]3[C@@H]1O[C@]1(CO)[C@@H](O)[C@]1(O)C(=O)C(C)=C[C@H]14)O2 | inactive | Active | Active | inactive | Active | 40% | Active | inactive | Active | Active | inactive | Active | inactive | Active | Active | Active | Active | Active | 40% | Active | Activity [21]: Non-Toxic |
| C=C(C)[C@]12C[C@@H](C)[C@@]34O[C@](/C=C/C=C/CCCCCCCCC)(O[C@@H]1[C@@H]3[C@@H]1O[C@]1(CO)[C@@H](O)[C@]1(O)C(=O)C(C)=C[C@H]14)O2 | inactive | Active | Active | inactive | Active | 40% | Active | inactive | Active | Active | inactive | Active | inactive | Active | Active | Active | Active | Active | 40% | Active | Activity [21]: Non-Toxic |
